Measurements from ChEMBL document CHEMBL3745663, “Identification of a novel class of quinoline-oxadiazole hybrids as anti-tuberculosis agents” (Bioorg Med Chem Lett, 2016).
Values after ≈ are worked out from the molar mass of the structure shown. Where a name gives a salt, the structure may show the parent alone.

Legend:
[1] = Cytotoxicity against human HepG2 cells after 48 hrs by SRB assay; format: cell-based
[2] = system: Mycobacterium tuberculosis; assay: Antibacterial activity against Mycobacterium tuberculosis H37Rv after 7 days by resazurin microplate assay; format: functional; settings: 168 h
[3] = Selectivity index, ratio of CC50 for human HepG2 cells to MIC for Mycobacterium tuberculosis H37Rv; format: toxicity, cell-based; settings: read-out: Selectivity Index
How it was run: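 Index equals HepG2 CC50 (SRB assay, 10 to 80 µg/mL) divided by the REMA MIC against M. tuberculosis H37Rv (50 to 0.1 µg/mL).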

[4] = Metabolic stability in rat liver microsomes assessed as compound remaining at 10 uM after 60 mins by HPLC analysis; format: ADME; settings: read-out: Stability
How it was run: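 Compound was incubated with rat liver microsomes and its disappearance followed over 60 minutes. Diazepam was the internal standard. The drug-to-internal-standard ratio was calculated at each time point to gauge how much compound remained.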

[5] = system: Mycobacterium tuberculosis; assay: Antibacterial activity against Mycobacterium tuberculosis; format: functional

Compound | CC50 at 48 h [1] | MIC [2] | selectivity ratio [3] | remaining at 1 h, 10 µM [4] | MIC [5]
COc1nc2ccccc2cc1/C=C/c1noc(-c2ccccc2Br)n1 | > 195 µM | 16.8 µM (≈ 6.86 µg/mL) | > 11.6 | – | –
COc1nc2ccccc2cc1/C=C/c1noc(-c2ccc(Br)cc2)n1 | > 195 µM | 9.19 µM (≈ 3.75 µg/mL) | > 21.2 | – | –
COc1nc2ccccc2cc1/C=C/c1noc(COc2ccccc2)n1 | > 220 µM | 0.67 µM (≈ 0.241 µg/mL) | > 330 | – | –
COc1nc2ccccc2cc1/C=C/c1noc(-c2ccccc2C)n1 | > 230 µM | 72.8 µM (≈ 25 µg/mL) | > 3.16 | – | –
COc1nc2ccccc2cc1/C=C/c1noc(-c2ccc(F)cc2)n1 | > 230 µM | 5.61 µM (≈ 1.95 µg/mL) | > 41 | – | –
COc1ccc(-c2nc(/C=C/c3cc4ccccc4nc3OC)no2)cc1 | > 220 µM | > 140 µM | > 1.57 | – | –
COc1nc2ccccc2cc1/C=C/c1noc(-c2ccco2)n1 | > 250 µM | 27.4 µM (≈ 8.75 µg/mL) | > 9.12 | – | –
COc1ccc(Cc2nc(/C=C/c3cc4ccccc4nc3OC)no2)cc1 | > 215 µM | 0.4 µM (≈ 0.149 µg/mL) | > 535 | – | –
COc1nc2ccccc2cc1/C=C/c1noc(-c2cccnc2)n1 | > 240 µM | > 150 µM | > 1.6 | – | –
COc1nc2ccccc2cc1/C=C/c1noc(C)n1 | > 300 µM | 1.05 µM (≈ 0.281 µg/mL) | > 285 | – | –
COc1nc2ccccc2cc1/C=C/c1noc(-c2cccc(C)c2)n1 | > 230 µM | 110 µM (≈ 37.8 µg/mL) | > 2.09 | – | –
COc1nc2ccccc2cc1/C=C/c1noc(-c2ccc(C)cc2)n1 | > 230 µM | 40 µM (≈ 13.7 µg/mL) | > 5.75 | – | –
COc1nc2ccccc2cc1/C=C/c1noc(-c2cccc(Cl)c2)n1 | > 220 µM | > 110 µM | > 2 | – | –
COc1nc2ccccc2cc1/C=C/c1noc(-c2ccccc2)n1 | > 240 µM | 12.3 µM (≈ 4.05 µg/mL) | > 19.5 | – | –
COc1cccc(-c2nc(/C=C/c3cc4ccccc4nc3OC)no2)c1 | > 220 µM | 105 µM (≈ 37.7 µg/mL) | > 2.1 | – | –
COc1ccccc1-c1nc(/C=C/c2cc3ccccc3nc2OC)no1 | > 220 µM | 6.96 µM (≈ 2.5 µg/mL) | > 31.6 | – | –
COc1nc2ccccc2cc1/C=C/c1noc(/C=C/c2ccccc2)n1 | > 225 µM | 6.33 µM (≈ 2.25 µg/mL) | > 35.5 | – | –
COCc1nc(/C=C/c2cc3ccccc3nc2OC)no1 | > 270 µM | 0.44 µM (≈ 0.131 µg/mL) | > 610 | 99% | –
COc1nc2ccccc2cc1/C=C/c1noc(Cc2ccccc2)n1 | > 230 µM | 0.44 µM (≈ 0.151 µg/mL) | > 520 | – | –
COc1nc2ccc(Br)cc2cc1[C@@H](c1ccccc1)[C@@](O)(CCN(C)C)c1cccc2ccccc12 [BEDAQUILINE] | – | – | – | – | 0.1 µM (≈ 0.0556 µg/mL)
COc1cccc2c1C(=O)c1c(O)c3c(c(O)c1C2=O)C[C@@](O)(C(=O)CO)C[C@@H]3O[C@H]1C[C@H](N)[C@H](O)[C@H](C)O1 [DOXORUBICIN HYDROCHLORIDE] | 127 µM | – | – | – | –
NNC(=O)c1ccncc1 [ISONIAZID] | – | 0.73 µM (≈ 0.1 µg/mL) | – | – | –
